Measurements: ChEMBL document CHEMBL2176901, “Pyrrolo[3,4-h]quinolinones a new class of photochemotherapeutic agents” (Bioorg Med Chem, 2011)

How the values were obtained:
Type in all cases: functional, cell-based
[1] = system: HL-60; experiment: Phototoxicity in 3.75 J/cm'2 UV-A irradiated human HL60 cells after 72 hrs by MTT assay; conditions: HL-60, light or radiation study
How it was run: (§1)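 HL-60 and Jurkat (8×10³/well, RPMI-1640) and MCF-7, LoVo, NCTC-2544 (5×10³/well; DMEM or Ham's F12) preincubated 18 h at 37 °C, 5% CO₂. Compound in DMSO diluted in HBSS pH 7.2, 30 min at 37 °C, then UV-A at 2.5 or 3.75 J/cm². Medium replaced, 72 h incubation, MTT read-out. IC50 as mean ± SEM of three experiments.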

[2] = Phototoxicity in 3.75 J/cm'2 UV-A irradiated human NCTC-2544 cells after 72 hrs by MTT assay; conditions: NCTC-2544, light or radiation study
How it was run: (§2)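 Seeded at 5 × 10³ cells/well with 10% FBS: MCF-7 and NCTC-2544 in DMEM, LoVo in Ham's F12. Pre-incubated 18 h at 37 °C, 5% CO2. Compound (DMSO stock diluted in HBSS pH 7.2) was applied for 30 min at 37 °C, then UV-A irradiation (mainly 365 nm, 4.0 mW/cm²). Medium was restored for 72 h before MTT. IC50 is the mean ± SEM of three experiences.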

[3] = system: HL-60; experiment: Phototoxicity in 2.5 J/cm'2 UV-A irradiated human HL60 cells after 72 hrs by MTT assay; conditions: HL-60, light or radiation study; how it was run: as §1
[4] = system: Jurkat; experiment: Phototoxicity in 2.5 J/cm'2 UV-A irradiated human Jurkat cells after 72 hrs by MTT assay; conditions: light or radiation study; how it was run: as §1
[5] = system: MCF7; experiment: Phototoxicity in 3.75 J/cm'2 UV-A irradiated human MCF7 cells after 72 hrs by MTT assay; conditions: MCF7, light or radiation study; how it was run: as §2
[6] = system: LoVo; experiment: Phototoxicity in 3.75 J/cm'2 UV-A irradiated human LoVo cells after 72 hrs by MTT assay; conditions: light or radiation study; how it was run: as §2
[7] = system: MCF7; experiment: Phototoxicity in 2.5 J/cm'2 UV-A irradiated human MCF7 cells after 72 hrs by MTT assay; conditions: MCF7, light or radiation study; how it was run: as §1
[8] = system: LoVo; experiment: Phototoxicity in 2.5 J/cm'2 UV-A irradiated human LoVo cells after 72 hrs by MTT assay; conditions: light or radiation study; how it was run: as §1
[9] = Phototoxicity in 2.5 J/cm'2 UV-A irradiated human NCTC-2544 cells after 72 hrs by MTT assay; conditions: NCTC-2544, light or radiation study; how it was run: as §1
[10] = system: Jurkat; experiment: Phototoxicity in 3.75 J/cm'2 UV-A irradiated human Jurkat cells after 72 hrs by MTT assay; conditions: light or radiation study
How it was run: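 Jurkat cells (8 × 10³/well) in RPMI-1640 with 10% FBS, held 18 h at 37 °C, 5% CO2. Compound stock in DMSO was diluted in HBSS pH 7.2 and added for 30 min at 37 °C. Cells were UV-A irradiated (lamp mainly 365 nm, 4.0 mW/cm²), then returned to medium for 72 h. MTT readout. IC50 is the mean ± SEM of three experiences.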

Row | SMILES | IC50 [1] | IC50 [2] | IC50 [3] | IC50 [4] | IC50 [5] | IC50 [6] | IC50 [7] | IC50 [8] | IC50 [9] | IC50 [10]
1 | CCOC(=O)c1c2c(c(C)n1C)-c1[nH]c(=O)c(S(=O)(=O)c3ccccc3)cc1CC2 | 1.8 µM | 6.2 µM | 3.6 µM | 2 µM | 5.1 µM | 4 µM | 10 µM | 7.9 µM | 10.1 µM | 1.4 µM
2 | Cn1c2c(cc(S(=O)(=O)c3ccccc3)c1=O)CCc1cn(-c3ccccc3)cc1-2 | > 20 µM | > 20 µM | > 20 µM | > 20 µM | > 20 µM | > 20 µM | > 20 µM | > 20 µM | > 20 µM | > 20 µM
3 | O=c1[nH]c2c(cc1S(=O)(=O)c1ccccc1)CCc1cn(-c3ccccc3)cc1-2 | 8 µM | > 20 µM | 12.2 µM | > 20 µM | > 20 µM | > 20 µM | > 20 µM | > 20 µM | > 20 µM | 7.4 µM
4 | CCOC(=O)c1[nH]c(C)c2c1CCc1cc(S(=O)(=O)c3ccccc3)c(=O)n(C)c1-2 | 5.8 µM | > 20 µM | > 20 µM | > 20 µM | > 20 µM | 13.2 µM | > 20 µM | > 20 µM | > 20 µM | 12.5 µM
5 | O=c1ccc2ccc3occc3c2o1 [ANGELICIN] | – | 0.9 µM | – | – | – | 1.1 µM | – | 4 µM | 4.2 µM | –
6 | COc1nc2c(cc1S(=O)(=O)c1ccccc1)CCc1cn(Cc3ccccc3)cc1-2 | 7.3 µM | 9.6 µM | 8.3 µM | 8.5 µM | 7.5 µM | 8.7 µM | 10 µM | 9.9 µM | 15.3 µM | 6.3 µM
7 | Cc1[nH]c(C(=O)O)c2c1-c1[nH]c(=O)c(S(=O)(=O)c3ccccc3)cc1CC2 | > 20 µM | > 20 µM | > 20 µM | > 20 µM | > 20 µM | > 20 µM | > 20 µM | > 20 µM | > 20 µM | > 20 µM
8 | Cc1c2c(c(C(=O)O)n1Cc1ccccc1)CCc1cc(S(=O)(=O)c3ccccc3)c(=O)[nH]c1-2 | > 20 µM | > 20 µM | > 20 µM | > 20 µM | > 20 µM | > 20 µM | > 20 µM | > 20 µM | > 20 µM | > 20 µM
9 | Cn1c2c(cc(S(=O)(=O)c3ccccc3)c1=O)CCc1cn(Cc3ccccc3)cc1-2 | 2.8 µM | 5.8 µM | 4.4 µM | 3.6 µM | 3.7 µM | 2.8 µM | 6.6 µM | 3.9 µM | 8.2 µM | 2.5 µM
10 | CCOC(=O)c1c2c(c(C)n1Cc1ccccc1)-c1c(cc(S(=O)(=O)c3ccccc3)c(=O)n1C)CC2 | 2.6 µM | 14.3 µM | 5.4 µM | 2.9 µM | 14.4 µM | 8.7 µM | > 20 µM | 12.1 µM | > 20 µM | 1.3 µM
11 | Cn1cc2c(c1)-c1[nH]c(=O)c(S(=O)(=O)c3ccccc3)cc1CC2 | 5.6 µM | > 20 µM | > 20 µM | > 20 µM | > 20 µM | > 20 µM | > 20 µM | > 20 µM | > 20 µM | > 20 µM
12 | Cn1cc2c(c1)-c1c(cc(S(=O)(=O)c3ccccc3)c(=O)n1C)CC2 | > 20 µM | > 20 µM | > 20 µM | > 20 µM | > 20 µM | > 20 µM | > 20 µM | > 20 µM | > 20 µM | > 20 µM
13 | O=c1[nH]c2c(cc1S(=O)(=O)c1ccccc1)CCc1cn(Cc3ccccc3)cc1-2 | 14.5 µM | > 20 µM | > 20 µM | > 20 µM | > 20 µM | > 20 µM | > 20 µM | > 20 µM | > 20 µM | > 20 µM
14 | CCOC(=O)c1[nH]c(C)c2c1CCc1cc(S(=O)(=O)c3ccccc3)c(=O)[nH]c1-2 | 9.1 µM | 15 µM | 13.7 µM | 18 µM | > 20 µM | 13.6 µM | > 20 µM | 17.5 µM | > 20 µM | 10 µM
15 | Cc1c2c(cn1C)CCc1cc(S(=O)(=O)c3ccccc3)c(=O)[nH]c1-2 | > 20 µM | > 20 µM | > 20 µM | > 20 µM | > 20 µM | > 20 µM | > 20 µM | > 20 µM | > 20 µM | > 20 µM
16 | Cc1c2c(c(C(=O)O)n1C)CCc1cc(S(=O)(=O)c3ccccc3)c(=O)[nH]c1-2 | > 20 µM | > 20 µM | > 20 µM | > 20 µM | > 20 µM | > 20 µM | > 20 µM | > 20 µM | > 20 µM | > 20 µM
